# Measurements from ChEMBL document CHEMBL3244134, “Potential anticancer agents. 16. Methotrexate analogues with a modified peptide side chain” (J Med Chem, 1978).
# Values joined by “and” are separate entries in the source; they are usually repeats but may differ in a detail not shown here. Identical values can stand only once.
# Key:
# W256 [1] = test: Antitumor activity against rat Walker 256 cells allografted in rat assessed as tumor growth inhibition at 60 mg/kg administered 14 times starting 7 days post challenge relative to control; settings: W256, 7 days, read-out: TGI
# L1210 [2] = test: Antitumor activity against mouse L1210 cells allografted in BDF1 mouse assessed as increase in life span at 78 mg/kg administered 9 times starting 24 hrs post challenge relative to control; assay type: functional; settings: L1210, 24 h
# Summary of the method: (§1)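 L1210 leukemia: BDF1 mice inoculated ip with 10⁶ leukemic cells. Treatment started 24 h after inoculation, given daily in aqueous solution at pH 8.0–8.4. Survival of treated mice compared with untreated controls, expressed as %ILS = (T/C − 1) × 100.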
# [3] = Toxicity in Wistar rat administered as single dose; assay type: organism-based; settings: in vivo
# Summary of the method: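 LD50 determined from single doses in Wistar rats, reported in mg/kg and mmol/kg.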
# L1210 [4] = test: Antitumor activity against mouse L1210 cells allografted in BDF1 mouse assessed as increase in life span at 23 mg/kg administered 7 times starting 24 hrs post challenge relative to control; assay type: functional; settings: L1210, 24 h
# Summary of the method: as §1
# L1210 [5] = test: Antitumor activity against mouse L1210 cells allografted in BDF1 mouse assessed as increase in life span at 90 mg/kg administered 9 times starting 24 hrs post challenge relative to control; assay type: functional; settings: L1210, 24 h
# Summary of the method: as §1
# L1210 [6] = test: Antitumor activity against mouse L1210 cells allografted in BDF1 mouse assessed as increase in life span at 20 mg/kg administered 7 times starting 24 hrs post challenge relative to control; assay type: functional; settings: L1210, 24 h
# Summary of the method: as §1
# L1210 [7] = test: Antitumor activity against mouse L1210 cells allografted in BDF1 mouse assessed as increase in life span at 25 mg/kg administered 6 times starting 24 hrs post challenge relative to control; assay type: functional; settings: L1210, 24 h
# Summary of the method: as §1
# L1210 [8] = test: Antitumor activity against mouse L1210 cells allografted in BDF1 mouse assessed as increase in life span at 50 mg/kg administered 6 times starting 24 hrs post challenge relative to control; assay type: functional; settings: L1210, 24 h
# Summary of the method: as §1
# W256 [9] = test: Antitumor activity against […] 256 cells allografted in rat assessed as tumor growth inhibition at 8 mg/kg administered 14 times starting 24 hrs post challenge relative to control; assay type: functional; settings: W256, 24 h, read-out: TGI
# L1210 [10] = test: Antitumor activity against mouse L1210 cells allografted in BDF1 mouse assessed as increase in life span at 10 mg/kg administered 8 times starting 24 hrs post challenge relative to control; assay type: functional; settings: L1210, 24 h
# Summary of the method: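 BDF1 mice inoculated ip with 10⁶ L1210 leukemia cells; daily dosing in aqueous solution at pH 8.0–8.4 starting 24 h after inoculation. Increase in life span computed as %ILS = (T/C − 1) × 100.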
# L1210 [11] = test: Antitumor activity against mouse L1210 cells allografted in BDF1 mouse assessed as increase in life span at 33 mg/kg administered 6 times starting 24 hrs post challenge relative to control; assay type: functional; settings: L1210, 24 h
# Summary of the method: as §1
# W256 [12] = test: Antitumor activity against […] 256 cells allografted in rat assessed as tumor growth inhibition at 40 mg/kg administered 9 times starting 7 days post challenge relative to control; settings: W256, 7 days, read-out: TGI
# L1210 [13] = test: Antitumor activity against mouse L1210 cells allografted in BDF1 mouse assessed as increase in life span at 45 mg/kg administered 10 times starting 24 hrs post challenge relative to control; assay type: functional; settings: L1210, 24 h
# Summary of the method: as §1
structure (smiles),measurement,setting,value
CCC(NC(=O)c1ccc(N(C)Cc2cnc3nc(N)nc(N)c3n2)cc1)C(=O)O (stereo not given),inhibition in vivo at 60 mg/kg,W256 [1],47%
same,ILS at 78 mg/kg,L1210 [2],16%
same,LD50,[3],925 mg/kg and 2250 µmol/kg
CN(Cc1cnc2nc(N)nc(N)c2n1)c1ccc(C(=O)NCC(=O)O)cc1,LD50,[3],250 mg/kg and 650 µmol/kg
same,ILS at 23 mg/kg,L1210 [4],0%
CC(C)C[C@H](NC(=O)c1ccc(N(C)Cc2cnc3nc(N)nc(N)c3n2)cc1)C(=O)O,ILS at 90 mg/kg,L1210 [5],24%
CC(C)C(NC(=O)c1ccc(N(C)Cc2cnc3nc(N)nc(N)c3n2)cc1)C(=O)O (stereo not given),LD50,[3],200 mg/kg and 470 µmol/kg
same,ILS at 20 mg/kg,L1210 [6],0%
CN(Cc1cnc2nc(N)nc(N)c2n1)c1ccc(C(=O)NCCC(=O)O)cc1.O,ILS at 25 mg/kg,L1210 [7],19%
same,LD50,[3],250 mg/kg and 580 µmol/kg
CN(CC(=O)O)C(=O)c1ccc(N(C)Cc2cnc3nc(N)nc(N)c3n2)cc1.O,LD50,[3],400 mg/kg and 920 µmol/kg
same,ILS at 50 mg/kg,L1210 [8],0%
CN(Cc1cnc2nc(N)nc(N)c2n1)c1ccc(C(=O)NCCCC(=O)O)cc1.O,inhibition in vivo at 8 mg/kg,W256 [9],55%
same,LD50,[3],106 mg/kg and 250 µmol/kg
same,ILS at 10 mg/kg,L1210 [10],0%
CC(NC(=O)c1ccc(N(C)Cc2cnc3nc(N)nc(N)c3n2)cc1)C(=O)O.O (stereo not given),ILS at 33 mg/kg,L1210 [11],0%
same,LD50,[3],349 mg/kg and 810 µmol/kg
CN(Cc1cnc2nc(N)nc(N)c2n1)c1ccc(C(=O)N[C@@H](Cc2ccccc2)C(=O)O)cc1.O,inhibition in vivo at 40 mg/kg,W256 [12],58%
same,LD50,[3],500 mg/kg and 1020 µmol/kg
same,ILS at 45 mg/kg,L1210 [13],14%
